Experimental data from ChEMBL document CHEMBL1132785, “Optimising inhibitors of trypanothione reductase using solid-phase chemistry” (Bioorg Med Chem Lett, 2000).

biological target: Trypanothione reductase (Trypanosoma cruzi, UniProt P28593); experiment: The compound was evaluated for inhibition of trypanothione reductase enzyme
In short: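 Substrate oxidised trypanothione at six levels spanning 0.25–5 × Km, with inhibitor at four experimentally chosen concentrations. Each condition run in triplicate. Ki obtained by fitting rates to the noncompetitive inhibition equation v = Vmax[S]/(1+[I]/Ki)/(Km+[S]).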

Sequence of Trypanothione reductase (P28593 whole entry): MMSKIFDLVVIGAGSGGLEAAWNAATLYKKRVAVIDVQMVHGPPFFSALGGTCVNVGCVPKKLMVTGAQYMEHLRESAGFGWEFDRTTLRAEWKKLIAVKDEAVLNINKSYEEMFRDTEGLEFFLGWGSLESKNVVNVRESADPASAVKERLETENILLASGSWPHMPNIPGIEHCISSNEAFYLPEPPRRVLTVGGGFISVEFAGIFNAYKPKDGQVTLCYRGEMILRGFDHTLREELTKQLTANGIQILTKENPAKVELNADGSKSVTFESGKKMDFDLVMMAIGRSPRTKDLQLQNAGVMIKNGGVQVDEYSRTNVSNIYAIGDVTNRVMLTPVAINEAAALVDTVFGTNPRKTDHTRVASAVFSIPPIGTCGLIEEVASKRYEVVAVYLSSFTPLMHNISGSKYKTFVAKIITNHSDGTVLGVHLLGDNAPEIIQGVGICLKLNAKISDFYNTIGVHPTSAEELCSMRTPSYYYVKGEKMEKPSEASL

Structure (SMILES) | Ki
O=C(NCCCCNCCCNC(=O)c1cnc2cc(C(F)(F)F)ccc2c1O)c1cnc2cc(C(F)(F)F)ccc2c1O | 850 nM
O=C(CCCc1c[nH]c2ccccc12)NCCCNCCCCNCCCNC(=O)CCCc1c[nH]c2ccccc12 | 1260 nM
O=C(CCc1ccc(O)c(O)c1)NCCCNCCCCNCCCNC(=O)CCc1ccc(O)c(O)c1 [KUKOAMINE A] | 1390 nM

The next compounds have a lower Ki than those just listed; values first:

Ki | Structure (SMILES)
750 nM | O=C(NCCCNCCCCNCCCNC(=O)c1cnc2cc(C(F)(F)F)ccc2c1O)c1cnc2cc(C(F)(F)F)ccc2c1O
390 nM | O=C(Cc1c[nH]c2ccccc12)NCCCNCCCCNCCCNC(=O)Cc1c[nH]c2ccccc12
350 nM | O=C(CCc1c[nH]c2ccccc12)NCCCNCCCCNCCCNC(=O)CCc1c[nH]c2ccccc12
280 nM | COc1ccc2[nH]cc(CC(=O)NCCCNCCCCNCCCNC(=O)Cc3c[nH]c4ccc(OC)cc34)c2c1
76 nM | O=C(Cc1c[nH]c2ccc(Br)cc12)NCCCNCCCCNCCCNC(=O)Cc1c[nH]c2ccc(Br)cc12
